Measured values taken from ChEMBL document CHEMBL5724801, “EUbOPEN Chemogenomics Library - Multiplex” (2024).
Several values for one entry are separate records, joined by “and”; a condition that tells them apart may be missing. Equal entries are not always repeated.

Columns and labels:
Fibroblast = assay: Multiplex assay against human fibroblast; format: toxicity, cell-based
In short: (§1)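 Four dyes were applied at seeding to live cells: Hoechst33342, BioTracker Green Microtubule Cytoskeleton Dye, MitoTracker Red and Annexin V Alexa Fluor 680. Imaging after compound addition used a CQ1 microscope at 37°C and 5% CO2. CellPathfinder machine-learning gating then sorted cells into Hoechst high-intensity objects or normal cells, normal cells into healthy, pyknosed or fragmented nuclei, and pyknosed cells into mitotic or apoptotic, with tubulin, mitochondrial-mass and membrane-permeability phenotypes given as per cents of healthy-nucleus cells.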

HEK-293T = assay: Multiplex assay against HEK293T; format: toxicity, cell-based; details: human; in short: as §1
[1] = 12 h, 1 µM, compound concentration 1 uM
[2] = 12 h, 10 µM, compound concentration 10 uM
[3] = 24 h, 1 µM, compound concentration 1 uM
[4] = 24 h, 10 µM, compound concentration 10 uM
[5] = 48 h, 1 µM, compound concentration 1 uM
[6] = 48 h, 10 µM, compound concentration 10 uM

CCC(=O)OCC(=O)[C@@]1(OC(=O)CC)[C@@H](C)C[C@H]2[C@@H]3CCC4=CC(=O)C=C[C@]4(C)[C@@]3(Cl)[C@@H](O)C[C@@]21C [BECLOMETHASONE DIPROPIONATE] was tested, and the “Population Apoptotic (%)” value (Fibroblast; [1]) was 38% and 42%, the “Population Fragmented Nuclei (%)” value (Fibroblast; [1]) was 13% and 30% and the “Population Healthy Nuclei (%)” value (Fibroblast; [1]) was 73% and 40%. The “Population Hoechst High Intensity Objects (%)” value (Fibroblast; [1]) was 3%, the “Population Membrane Permeable-Phenotype (%)” value (Fibroblast; [1]) was 1% and 5% and the “Population Mitochondria Different-Phenotype (%)” value (Fibroblast; [1]) was 2% and 10%. For the same compound, the “Population Mitotic Cells (%)” value (Fibroblast; [1]) was 61% and 57%, the “Population Normal (%)” value (Fibroblast; [1]) was 96% and the “Population Pyknosed Nuclei (%)” value (Fibroblast; [1]) was 13% and 30%. The “Population Tubulin-Different-Phenotype (%)” value (Fibroblast; [1]) was 47% and 63%, the “Total Cell Count” value (Fibroblast; [1]) was 135 and 155 and the “Population Apoptotic (%)” value (Fibroblast; [2]) was 40%. The “Population Healthy Nuclei (%)” value (Fibroblast; [2]) was 69% and 42%, the “Population Hoechst High Intensity Objects (%)” value (Fibroblast; [2]) was 8% and 5% and the “Population Mitochondria Different-Phenotype (%)” value (Fibroblast; [2]) was 17% and 20%. For the same compound, the “Population Mitotic Cells (%)” value (Fibroblast; [2]) was 60% and 59%, the “Population Normal (%)” value (Fibroblast; [2]) was 91% and 94% and the “Population Pyknosed Nuclei (%)” value (Fibroblast; [2]) was 20% and 24%. The “Population Tubulin-Different-Phenotype (%)” value (Fibroblast; [2]) was 87% and 94%, the “Total Cell Count” value (Fibroblast; [2]) was 157 and 96 and the “Population Apoptotic (%)” value (Fibroblast; [3]) was 50% and 47%. The “Population Fragmented Nuclei (%)” value (Fibroblast; [3]) was 16% and 30%, the “Population Healthy Nuclei (%)” value (Fibroblast; [3]) was 65% and 45% and the “Population Hoechst High Intensity Objects (%)” value (Fibroblast; [3]) was 1% and 6%. The “Population Membrane Permeable-Phenotype (%)” value (Fibroblast; [3]) was 3% and 7%, the “Population Mitochondria Different-Phenotype (%)” value (Fibroblast; [3]) was 2% and 7% and the “Population Mitotic Cells (%)” value (Fibroblast; [3]) was 50% and 52%. For the same compound, the “Population Normal (%)” value (Fibroblast; [3]) was 98% and 93%, the “Population Pyknosed Nuclei (%)” value (Fibroblast; [3]) was 18% and 24% and the “Population Tubulin-Different-Phenotype (%)” value (Fibroblast; [3]) was 34% and 60%. For the same compound, the “Total Cell Count” value (Fibroblast; [3]) was 134 and 150, the “Population Apoptotic (%)” value (Fibroblast; [4]) was 40% and 19% and the “Population Fragmented Nuclei (%)” value (Fibroblast; [4]) was 13% and 38%. The “Population Healthy Nuclei (%)” value (Fibroblast; [4]) was 66% and 40%, the “Population Hoechst High Intensity Objects (%)” value (Fibroblast; [4]) was 6% and the “Population Mitochondria Different-Phenotype (%)” value (Fibroblast; [4]) was 30% and 12%. The “Population Mitotic Cells (%)” value (Fibroblast; [4]) was 59% and 80%, the “Population Normal (%)” value (Fibroblast; [4]) was 93% and the “Population Pyknosed Nuclei (%)” value (Fibroblast; [4]) was 19% and 21%. The “Population Tubulin-Different-Phenotype (%)” value (Fibroblast; [4]) was 86% and 79%, the “Total Cell Count” value (Fibroblast; [4]) was 148 and 104 and the “Population Apoptotic (%)” value (Fibroblast; [5]) was 28% and 52%. For the same compound, the “Population Fragmented Nuclei (%)” value (Fibroblast; [5]) was 13% and 31%, the “Population Healthy Nuclei (%)” value (Fibroblast; [5]) was 56% and 41% and the “Population Hoechst High Intensity Objects (%)” value (Fibroblast; [5]) was 3% and 7%. The “Population Membrane Permeable-Phenotype (%)” value (Fibroblast; [5]) was 1% and 5%, the “Population Mitochondria Different-Phenotype (%)” value (Fibroblast; [5]) was 15% and 9% and the “Population Mitotic Cells (%)” value (Fibroblast; [5]) was 71% and 47%. For the same compound, the “Population Normal (%)” value (Fibroblast; [5]) was 96% and 92%, the “Population Pyknosed Nuclei (%)” value (Fibroblast; [5]) was 30% and 27% and the “Population Tubulin-Different-Phenotype (%)” value (Fibroblast; [5]) was 61% and 54%. For the same compound, the “Total Cell Count” value (Fibroblast; [5]) was 132 and 143, the “Population Apoptotic (%)” value (Fibroblast; [6]) was 67% and 37% and the “Population Fragmented Nuclei (%)” value (Fibroblast; [6]) was 21% and 33%. The “Population Healthy Nuclei (%)” value (Fibroblast; [6]) was 54% and 33%, the “Population Hoechst High Intensity Objects (%)” value (Fibroblast; [6]) was 6% and 3% and the “Population Membrane Permeable-Phenotype (%)” value (Fibroblast; [6]) was 0% and 18%. The “Population Mitotic Cells (%)” value (Fibroblast; [6]) was 32% and 62%, the “Population Normal (%)” value (Fibroblast; [6]) was 93% and 96% and the “Population Pyknosed Nuclei (%)” value (Fibroblast; [6]) was 24% and 33%. The “Population Tubulin-Different-Phenotype (%)” value (Fibroblast; [6]) was 76% and 84%, the “Total Cell Count” value (Fibroblast; [6]) was 162 and 99 and the “Population Apoptotic (%)” value (HEK-293T; [1]) was 43% and 47%. The “Population Fragmented Nuclei (%)” value (HEK-293T; [1]) was 8% and 5%, the “Population Healthy Nuclei (%)” value (HEK-293T; [1]) was 75% and 74% and the “Population Hoechst High Intensity Objects (%)” value (HEK-293T; [1]) was 7% and 4%. For the same compound, the “Population Membrane Permeable-Phenotype (%)” value (HEK-293T; [1]) was 0%, the “Population Mitochondria Different-Phenotype (%)” value (HEK-293T; [1]) was 60% and 75% and the “Population Mitotic Cells (%)” value (HEK-293T; [1]) was 56% and 52%. For the same compound, the “Population Normal (%)” value (HEK-293T; [1]) was 92% and 95%, the “Population Pyknosed Nuclei (%)” value (HEK-293T; [1]) was 15% and 19% and the “Population Tubulin-Different-Phenotype (%)” value (HEK-293T; [1]) was 48% and 42%. For the same compound, the “Total Cell Count” value (HEK-293T; [1]) was 388 and 356, the “Population Apoptotic (%)” value (HEK-293T; [2]) was 60% and 68% and the “Population Fragmented Nuclei (%)” value (HEK-293T; [2]) was 8% and 6%. For the same compound, the “Population Healthy Nuclei (%)” value (HEK-293T; [2]) was 66%, the “Population Hoechst High Intensity Objects (%)” value (HEK-293T; [2]) was 14% and 16% and the “Population Membrane Permeable-Phenotype (%)” value (HEK-293T; [2]) was 0%. The “Population Mitochondria Different-Phenotype (%)” value (HEK-293T; [2]) was 87% and 93%, the “Population Mitotic Cells (%)” value (HEK-293T; [2]) was 39% and 31% and the “Population Normal (%)” value (HEK-293T; [2]) was 85% and 83%. For the same compound, the “Population Pyknosed Nuclei (%)” value (HEK-293T; [2]) was 25% and 27%, the “Population Tubulin-Different-Phenotype (%)” value (HEK-293T; [2]) was 65% and 35% and the “Total Cell Count” value (HEK-293T; [2]) was 236 and 252. For the same compound, the “Population Apoptotic (%)” value (HEK-293T; [3]) was 32% and 43%, the “Population Fragmented Nuclei (%)” value (HEK-293T; [3]) was 7% and the “Population Healthy Nuclei (%)” value (HEK-293T; [3]) was 81%. The “Population Hoechst High Intensity Objects (%)” value (HEK-293T; [3]) was 4% and 5%, the “Population Membrane Permeable-Phenotype (%)” value (HEK-293T; [3]) was 0% and the “Population Mitochondria Different-Phenotype (%)” value (HEK-293T; [3]) was 40% and 52%. The “Population Mitotic Cells (%)” value (HEK-293T; [3]) was 67% and 56%, the “Population Normal (%)” value (HEK-293T; [3]) was 95% and 94% and the “Population Pyknosed Nuclei (%)” value (HEK-293T; [3]) was 11%. For the same compound, the “Population Tubulin-Different-Phenotype (%)” value (HEK-293T; [3]) was 31% and 18%, the “Total Cell Count” value (HEK-293T; [3]) was 507 and 446 and the “Population Apoptotic (%)” value (HEK-293T; [4]) was 56% and 62%.
